ChEMBL document CHEMBL4715822, “Structure-based lead optimization to improve antiviral potency and ADMET properties of phenyl-1H-pyrrole-carboxamide entry inhibitors targeted to HIV-1 gp120” (Eur J Med Chem, 2018)

Tests used:
[1] = tested on: Human immunodeficiency virus 1; experiment: Antiviral activity against pseudovirus HIV-1 HXB-2 harboring Env S375H mutant infected in human U87.CD4.CXCR4 cells assessed as reduction in viral infection pretreated for 30 mins before viral infection and measured after 3 days by luciferase based assay; type: functional, cell-based, M:B_HXB2R
Summary of the method: (§1)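 Pseudoviruses made in HEK293T by co-transfecting an Env-deleted backbone (pSG3Δenv or pNL4-3.Luc.R-.E-) with an HXB-2 Env plasmid carrying single or double substitutions; Env sequences confirmed by sequencing. Virus pretreated 30 min with graded compound, added to U87-CD4-CXCR4 cells (1 × 10⁴/well, plated overnight), incubated 3 days. Cells lysed, luciferase measured, IC50 calculated.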

[2] = tested on: Human immunodeficiency virus 1; experiment: Antiviral activity against pseudovirus HIV-1 HXB-2 harboring Env M426L mutant infected in human U87.CD4.CXCR4 cells assessed as reduction in viral infection pretreated for 30 mins before viral infection and measured after 3 days by luciferase based assay; type: functional, cell-based, M:B_HXB2R; summary of the method: as §1
[3] = tested on: Human immunodeficiency virus 1; experiment: Antiviral activity against clinical isolate HIV-1 CMU02 infected in human PBMC cells assessed as reduction in viral transmission to TZM-bl cells pretreated for 1 hr before viral transmission and further incubated for 48 hrs by luciferase based assay; type: functional, cell-based; settings: Human immunodeficiency virus 1, CMU02, PBMC
[4] = tested on: Human immunodeficiency virus 1; experiment: Antiviral activity against clinical isolate HIV-1 Ru132 infected in human PBMC cells assessed as reduction in viral transmission to TZM-bl cells pretreated for 1 hr before viral transmission and further incubated for 48 hrs by luciferase based assay; type: functional, cell-based; settings: Human immunodeficiency virus 1, Ru132, PBMC
Summary of the method: (§2)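 PBMC from healthy HIV-negative donors infected with replication-competent virus in the presence of 30 μg/ml DEAE-dextran. On day 4 post-infection, cells washed free of virus and counted. 2 × 10⁴ infected PBMC/well pretreated with escalating compound for 1 h at 37 °C, then co-cultured 48 h with TZM-bl targets (10⁴/well, plated 24 h before). TZM-bl lysed, luciferase read, IC50 calculated.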

[5] = tested on: Human immunodeficiency virus 1; experiment: Antiviral activity against Laboratory adapted HIV-1 LA1 infected in human PBMC cells assessed as reduction in viral transmission to TZM-bl cells pretreated for 1 hr before viral transmission and further incubated for 48 hrs by luciferase based assay; type: functional, organism-based; settings: Human immunodeficiency virus 1, LA1, PBMC; summary of the method: as §2
[6] = tested on: Human immunodeficiency virus 1; experiment: Antiviral activity against pseudovirus HIV-1 HXB-2 harboring Env L116P mutant infected in human U87.CD4.CXCR4 cells assessed as reduction in viral infection pretreated for 30 mins before viral infection and measured after 3 days by luciferase based assay; type: functional, cell-based, M:B_HXB2R; summary of the method: as §1
[7] = tested on: Human immunodeficiency virus 1; experiment: Antiviral activity against pseudovirus HIV-1 HXB-2 harboring Env A204D mutant infected in human U87.CD4.CXCR4 cells assessed as reduction in viral infection pretreated for 30 mins before viral infection and measured after 3 days by luciferase based assay; type: functional, cell-based, M:B_HXB2R; summary of the method: as §1
[8] = tested on: Human immunodeficiency virus 1; experiment: Antiviral activity against pseudovirus HIV-1 HXB-2 harboring wild type Env infected in human U87.CD4.CXCR4 cells assessed as reduction in viral infection pretreated for 30 mins before viral infection and measured after 3 days by luciferase based assay; type: functional, cell-based; settings: Human immunodeficiency virus 1, M:B_HXB2R
[9] = tested on: Human immunodeficiency virus 1; experiment: Antiviral activity against Laboratory adapted HIV-1 89.6 infected in human PBMC cells assessed as reduction in viral transmission to TZM-bl cells pretreated for 1 hr before viral transmission and further incubated for 48 hrs by luciferase based assay; type: functional, cell-based; settings: Human immunodeficiency virus 1, 89.6, PBMC

COc1cnc(-n2cnc(C)n2)c2[nH]cc(C(=O)C(=O)N3CCN(C(=O)c4ccccc4)CC3)c12
IC50 [1]: > 1000 nM | IC50 [2]: 230 nM | IC50 [3]: > 6000 nM | IC50 [4]: 100 nM | IC50 [5]: 100 nM | IC50 [6]: > 1000 nM | IC50 [7]: > 1000 nM | IC50 [8]: 8 nM | IC50 [9]: 100 nM
